# Measured values reported in ChEMBL document CHEMBL2086239, “Synthesis and biological evaluation of combretastatin-amidobenzothiazole conjugates as potential anticancer agents” (Eur J Med Chem, 2012).
# The source made the active and inactive calls. The calls are words filed in the database; no cut-off is given here.
# Columns and labels:
# Type in all cases: functional
# [1] = test system: HCT-15; assay: Growth inhibition of human HCT15 cells after 48 hrs by SRB assay; conditions: HCT-15, 48 h
# Procedure, shortened: (§1)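 NCI 60-cell-line screen: after preliminary screening, tested at five dose concentrations on 59 human tumour lines covering leukemia, lung, colon, CNS, melanoma, ovarian, renal, prostate and breast.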
# [2] = test system: U-251; assay: Growth inhibition of human U251cells after 48 hrs by SRB assay; conditions: U-251, 48 h
# Procedure, shortened: (§2)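 NCI 60-cell-line panel, five-dose testing after preliminary screen; sulforhodamine B protein assay in DMEM with 10% FBS, 37 °C, 5% CO2, 100% humidity. Cells seeded and incubated 24 h before compound addition, then exposed 48 h. Absorbance read at 560 nm; growth percentage relative to control wells; GI50 taken as concentration giving 50% growth inhibition.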
# [3] = test system: SN12C; assay: Growth inhibition of human SN12C cells after 48 hrs by SRB assay; procedure, shortened: as §2
# [4] = test system: A549; assay: Growth inhibition of human A549 cells after 48 hrs by SRB assay; conditions: A549, 48 h; procedure, shortened: as §1
# [5] = test system: A549; assay: Cytotoxicity against human A549 cells assessed as inhibition of cell growth at 10 uM after 48 hrs by SRB assay relative to control
# Procedure, shortened: (§3)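 SRB protein assay in DMEM with 10% FBS at 37 °C, 5% CO2, 100% relative humidity. Cells seeded in 96-well plates, incubated 24 h, then exposed to drug at 10 µM for 48 h and processed per standard protocol. Absorbance read at 560 nm; growth percentage calculated for test wells relative to control wells.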
# [6] = test system: COLO 205; assay: Cytotoxicity against human COLO205 cells after 48 hrs assessed as inhibition of cell growth at 10 uM after 48 hrs by SRB assay relative to control; conditions: COLO 205, 48 h, read-out: GI; procedure, shortened: as §3
# [7] = test system: OVCAR-8; assay: Growth inhibition of human OVCAR8 cells after 48 hrs by SRB assay; conditions: OVCAR-8, 48 h; procedure, shortened: as §1
# [8] = test system: IMR-32; assay: Cytotoxicity against human IMR32 cells after 48 hrs assessed as inhibition of cell growth at 10 uM after 48 hrs by SRB assay relative to control; conditions: IMR-32, 48 h, read-out: GI; procedure, shortened: as §3
# [9] = test system: CAKI-1; assay: Growth inhibition of human Caki1 cells after 48 hrs by SRB assay; conditions: CAKI-1, 48 h; procedure, shortened: as §1
# [10] = test system: CCRF-CEM; assay: Growth inhibition of human CCRF-CEM cells after 48 hrs by SRB assay; procedure, shortened: as §1
# [11] = test system: SK-OV-3; assay: Growth inhibition of human SKOV3 cells after 48 hrs by SRB assay; conditions: SK-OV-3, 48 h; procedure, shortened: as §2
# [12] = test system: LOX IMVI; assay: Growth inhibition of human LOXIMVI cells after 48 hrs by SRB assay; procedure, shortened: as §1
# [13] = test system: HCT-116; assay: Growth inhibition of human HCT116 cells after 48 hrs by SRB assay; conditions: HCT-116, 48 h; procedure, shortened: as §1
# [14] = test system: RPMI-8226; assay: Growth inhibition of human RPMI8226 cells after 48 hrs by SRB assay; conditions: RPMI-8226, 48 h; procedure, shortened: as §1
# [15] = test system: OVCAR-4; assay: Growth inhibition of human OVCAR4 cells after 48 hrs by SRB assay; conditions: OVCAR-4, 48 h; procedure, shortened: as §1
# [16] = test system: MOLT-4; assay: Growth inhibition of human MOLT4 cells after 48 hrs by SRB assay; conditions: MOLT-4, 48 h; procedure, shortened: as §1
# [17] = test system: PC-3; assay: Cytotoxicity against human PC3 cells after 48 hrs assessed as inhibition of cell growth at 10 uM after 48 hrs by SRB assay relative to control; conditions: PC-3, 48 h, read-out: GI; procedure, shortened: as §3
# [18] = test system: EKVX; assay: Growth inhibition of human EKVX cells after 48 hrs by SRB assay; procedure, shortened: as §1
# [19] = test system: SNB-75; assay: Growth inhibition of human SNB75 cells after 48 hrs by SRB assay; conditions: SNB-75, 48 h; procedure, shortened: as §2
# [20] = test system: SF-539; assay: Growth inhibition of human SF539 cells after 48 hrs by SRB assay; conditions: SF-539, 48 h; procedure, shortened: as §2
# [21] = test system: ACHN; assay: Growth inhibition of human ACHN cells after 48 hrs by SRB assay; procedure, shortened: as §1
# [22] = test system: MDA-MB-435; assay: Growth inhibition of human MDA-MB-435 cells after 48 hrs by SRB assay; conditions: MDA-MB-435, 48 h; procedure, shortened: as §1
# [23] = test system: A498; assay: Growth inhibition of human A498 cells after 48 hrs by SRB assay; conditions: A498, 48 h; procedure, shortened: as §1
# [24] = test system: DU-145; assay: Growth inhibition of human DU145 cells after 48 hrs by SRB assay; conditions: DU-145, 48 h; procedure, shortened: as §1
# [25] = test system: SR; assay: Growth inhibition of human SR cells after 48 hrs by SRB assay; procedure, shortened: as §2
# [26] = test system: NCI-H522; assay: Growth inhibition of human NCI-H522 cells after 48 hrs by SRB assay; conditions: NCI-H522, 48 h; procedure, shortened: as §1
# [27] = test system: OVCAR-5; assay: Growth inhibition of human OVCAR5 cells after 48 hrs by SRB assay; procedure, shortened: as §1
# [28] = test system: T47D; assay: Growth inhibition of human T47D cells after 48 hrs by SRB assay; procedure, shortened: as §2
# [29] = test system: SF-268; assay: Growth inhibition of human SF268 cells after 48 hrs by SRB assay; conditions: SF-268, 48 h; procedure, shortened: as §1
# [30] = test system: HOP-62; assay: Growth inhibition of human HOP62 cells after 48 hrs by SRB assay; conditions: HOP-62, 48 h; procedure, shortened: as §1
# [31] = test system: NCI-H460; assay: Growth inhibition of human NCI-H460 cells after 48 hrs by SRB assay; conditions: NCI-H460, 48 h; procedure, shortened: as §1
# [32] = test system: MCF7; assay: Cell cycle arrest in human MCF7 cells assessed as accumulation at G1 phase at 4 uM after 24 hrs by FACS analysis (reference value: 58.33%)
# [33] = test system: COLO 205; assay: Growth inhibition of human COLO205 cells after 48 hrs by SRB assay; conditions: COLO 205, 48 h; procedure, shortened: as §1
# [34] = test system: OVCAR-3; assay: Growth inhibition of human OVCAR3 cells after 48 hrs by SRB assay; conditions: OVCAR-3, 48 h; procedure, shortened: as §1
# [35] = test system: PC-3; assay: Growth inhibition of human PC3 cells after 48 hrs by SRB assay; conditions: PC-3, 48 h; procedure, shortened: as §1
# [36] = test system: Hs-578T; assay: Growth inhibition of human Hs578T cells after 48 hrs by SRB assay; procedure, shortened: as §1
# [37] = test system: RXF 393; assay: Growth inhibition of human RXF393 cells after 48 hrs by SRB assay; conditions: RXF 393, 48 h; procedure, shortened: as §1
# [38] = test system: 786-0; assay: Growth inhibition of human 786-0 cells after 48 hrs by SRB assay; conditions: 786-0, 48 h; procedure, shortened: as §1
# [39] = test system: NCI/ADR-RES; assay: Growth inhibition of human NCI/ADR-RES cells after 48 hrs by SRB assay; procedure, shortened: as §1
# [40] = test system: UACC-62; assay: Growth inhibition of human UACC62 cells after 48 hrs by SRB assay; conditions: UACC-62, 48 h; procedure, shortened: as §2
# [41] = test system: MCF7; assay: Cell cycle arrest in human MCF7 cells assessed as accumulation at G2/M phase at 4 uM after 24 hrs by FACS analysis (reference value: 34.88%)
# [42] = test system: SW-620; assay: Growth inhibition of human SW620 cells after 48 hrs by SRB assay; procedure, shortened: as §2
# [43] = test system: SK-MEL-2; assay: Growth inhibition of human SK-MEL-2 cells after 48 hrs by SRB assay; conditions: SK-MEL-2, 48 h; procedure, shortened: as §2
smiles,measurement,setting,value
COc1ccc(/C=C\c2cc(OC)c(OC)c(OC)c2)cc1OCC(=O)Nc1ccc2nc(C)sc2c1,GI50,[1],2.8 µM
same,GI50,[2],3.59 µM
same,GI50,[3],3.53 µM
same,GI50,[4],2.1 µM
same,growth inhibition (GI),[5],inactive
same,inhibition of growth at 10 µM,[6],17%
same,GI50,[7],2.12 µM
same,inhibition of growth at 10 µM,[8],62%
same,GI50,[9],2.19 µM
same,GI50,[10],3.41 µM
same,GI50,[11],5.27 µM
same,GI50,[12],2.64 µM
same,GI50,[13],3.57 µM
same,GI50,[14],1.98 µM
same,GI50,[15],2.64 µM
same,GI50,[16],2.11 µM
same,inhibition of growth at 10 µM,[17],61%
same,GI50,[18],4.05 µM
same,GI50,[19],1.55 µM
same,GI50,[20],2.56 µM
same,GI50,[21],3.12 µM
same,GI50,[22],2.13 µM
same,GI50,[23],4.18 µM
same,GI50,[24],3.81 µM
same,GI50,[25],2.93 µM
same,GI50,[26],2.28 µM
same,GI50,"[27]; OVCAR-5, 48 h",6.69 µM
same,GI50,[28],9.41 µM
same,GI50,[29],3.61 µM
same,GI50,[30],3.09 µM
same,GI50,[31],3.36 µM
same,Activity,[32],55.2%
same,GI50,[33],4.4 µM
same,GI50,[34],6.32 µM
same,GI50,[35],2.8 µM
same,GI50,[36],4.32 µM
same,GI50,[37],5.06 µM
same,GI50,[38],7.55 µM
same,GI50,[39],2.36 µM
same,GI50,[40],2.19 µM
same,Activity,[41],37.09%
same,GI50,"[42]; SW-620, 48 h",4.7 µM
same,GI50,[43],3.15 µM
COc1ccc(/C=C\c2cc(OC)c(OC)c(OC)c2)cc1OCC(=O)Nc1nc2ccc(F)cc2s1,GI50,[1],8.19 µM
same,GI50,[2],4.33 µM
same,GI50,[3],4.61 µM
same,GI50,[4],5.99 µM
same,inhibition of growth at 10 µM,"[5]; A549, 48 h, read-out: GI",44%
same,inhibition of growth at 10 µM,[6],50%
same,GI50,[7],7.15 µM
same,inhibition of growth at 10 µM,[8],77%
same,GI50,[9],2.78 µM
same,GI50,[10],3.7 µM
same,GI50,[11],8 µM
same,GI50,[12],3.23 µM
same,GI50,[13],4.48 µM
same,GI50,[14],6.36 µM
same,GI50,[15],7.3 µM
same,GI50,[16],3.07 µM
same,inhibition of growth at 10 µM,[17],32%
same,GI50,[18],5.72 µM
same,GI50,[19],4.39 µM
same,GI50,[20],4.51 µM
same,GI50,[21],3.33 µM
same,GI50,[22],0.33 µM
same,GI50,[23],6.25 µM
same,GI50,[24],8.97 µM
same,GI50,[25],2.19 µM
same,GI50,[26],2.92 µM
same,GI50,[27],inactive
same,GI50,[28],3.39 µM
same,GI50,[29],7.23 µM
same,GI50,[30],5.7 µM
same,GI50,[31],4.36 µM
same,Activity,[32],44.28%
same,GI50,[33],7.78 µM
same,GI50,[34],9.99 µM
same,GI50,[35],6.74 µM
same,GI50,[36],inactive
same,GI50,[37],6.29 µM
same,GI50,[38],7.12 µM
same,GI50,[39],2.55 µM
same,GI50,[40],4.05 µM
same,Activity,[41],42.08%
same,GI50,[42],inactive
same,GI50,[43],8.46 µM
